Values after ≈ are worked out from the molar mass of the structure shown.
Experiments:
Format in all cases: functional
Prevotella bivia [1] = test: Antimicrobial activity against slow growing colonies of Prevotella bivia LBP 51 deficient in nim gene assessed as inhibition of growth at 48 hrs by agar dilution method; settings: LBP 51, 48 h
How it was run: (§1)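 Metronidazole MIC by agar dilution per CLSI M11-A7 on brucella agar with 5% sheep blood, hemin and vitamin K1. Plates incubated anaerobically at 35°C and read at 48 h, with a second reading after a further 72 h. B. fragilis ATCC 25285T and B. thetaiotaomicron ATCC 29741 served as controls. Done in duplicate; EUCAST breakpoints applied (S ≤4, R ≥8 μg/ml).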

Prevotella bivia [2] = test: Antimicrobial activity against slow growing colonies of Prevotella bivia LBN 374 deficient in nim gene assessed as inhibition of growth at 48 hrs by agar dilution method; settings: LBN 374, 48 h; how it was run: as §1
Prevotella bivia [3] = test: Antimicrobial activity against Prevotella bivia LBN 331 deficient in nim gene assessed as inhibition of growth at 48 hrs by agar dilution method; settings: LBN 331, 48 h
How it was run: (§2)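 Metronidazole MIC by agar dilution (CLSI M11-A7) on brucella agar with 5% sheep blood, hemin and vitamin K1. Plates were read after 48 h at 35°C under anaerobic conditions. Susceptible was MIC ≤ 4 μg/ml and resistant MIC ≥ 8 μg/ml (EUCAST). B. fragilis ATCC 25285T and B. thetaiotaomicron ATCC 29741 were run as controls. Duplicate assays.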

Prevotella bivia [4] = test: Antimicrobial activity against slow growing colonies of Prevotella bivia LBP 65 deficient in nim gene assessed as inhibition of growth at 48 hrs by agar dilution method; settings: LBP 65, 48 h; how it was run: as §1
Prevotella bivia [5] = test: Antimicrobial activity against Prevotella bivia LBP 38 deficient in nim gene assessed as inhibition of growth at 48 hrs by agar dilution method; settings: LBP 38, 48 h; how it was run: as §2
Prevotella bivia [6] = test: Antimicrobial activity against slow growing colonies of Prevotella bivia LBN 330 deficient in nim gene assessed as inhibition of growth at 48 hrs by agar dilution method; settings: LBN 330, 48 h
How it was run: (§3)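 Slowly growing colonies inside the Etest inhibition zone, seen after prolonged incubation (an additional 72 h after the 48 h reading), were subcultured without antibiotic. They were then retested for metronidazole MIC by agar dilution on supplemented brucella blood agar under anaerobic conditions.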

Prevotella bivia [7] = test: Antimicrobial activity against slow growing colonies of Prevotella bivia LBP 78 deficient in nim gene assessed as inhibition of growth at 48 hrs by agar dilution method; settings: LBP 78, 48 h; how it was run: as §1
Prevotella bivia [8] = test: Antimicrobial activity against slow growing colonies of Prevotella bivia LBP 69 deficient in nim gene assessed as inhibition of growth at 48 hrs by agar dilution method; settings: LBP 69, 48 h; how it was run: as §1
Prevotella bivia [9] = test: Antimicrobial activity against slow growing colonies of Prevotella bivia LBN 331 deficient in nim gene assessed as inhibition of growth at 48 hrs by agar dilution method; settings: LBN 331, 48 h; how it was run: as §3
Prevotella bivia [10] = test: Antimicrobial activity against Prevotella bivia LBN 350 deficient in nim gene assessed as inhibition of growth at 48 hrs by agar dilution method; settings: LBN 350, 48 h; how it was run: as §2
Prevotella bivia [11] = test: Antimicrobial activity against Prevotella bivia LBP 51 deficient in nim gene assessed as inhibition of growth at 48 hrs by agar dilution method; settings: LBP 51, 48 h; how it was run: as §2
Bacteroides fragilis = test: Antimicrobial activity against Bacteroides fragilis ATCC 25285T deficient in nimI gene assessed as inhibition of growth after three consecutive subcultures on compound free medium by agar dilution method
How it was run: (§4)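 Resistance induction: bacterial suspensions were plated on supplemented brucella blood agar with rising metronidazole concentrations. Colonies from the highest concentration were tested by agar dilution. MIC was then redetermined after three consecutive subcultures on drug-free agar. Resistance counted as stable if the MIC held within ±1 dilution. Anaerobic growth at 37°C. Duplicate experiments.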

Prevotella bivia [12] = test: Antimicrobial activity against Prevotella bivia LBP 69 deficient in nim gene assessed as inhibition of growth at 48 hrs by agar dilution method; settings: LBP 69, 48 h; how it was run: as §2
Prevotella bivia [13] = test: Antimicrobial activity against Prevotella bivia LBN 343 deficient in nim gene assessed as inhibition of growth at 48 hrs by agar dilution method; settings: LBN 343, 48 h
How it was run: (§5)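 Agar dilution MIC on brucella agar with 5% sheep blood, hemin and vitamin K1, following CLSI M11-A7. Plates read after 48 h at 35°C under anaerobic conditions, with B. fragilis ATCC 25285T and B. thetaiotaomicron ATCC 29741 as controls. Assays in duplicate. Isolates kept at −80°C in brucella broth with 15% glycerol. Interpretation used EUCAST breakpoints (S ≤4, R ≥8 μg/ml).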

Prevotella baroniae [14] = test: Antimicrobial activity against Prevotella baroniae LBN 432 expressing nim gene assessed as inhibition of growth at 48 hrs by agar dilution method; settings: Segatella baroniae, LBN 432, 48 h; how it was run: as §2
Prevotella bivia [15] = test: Antimicrobial activity against Prevotella bivia LBP 78 deficient in nim gene assessed as inhibition of growth at 48 hrs by agar dilution method; settings: LBP 78, 48 h; how it was run: as §2
Prevotella baroniae [16] = test: Antimicrobial activity against Prevotella baroniae LBN 475 expressing nimI gene assessed as inhibition of growth after several passages on plates containing increasing concentration of compound by agar dilution method; settings: Segatella baroniae
How it was run: (§6)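 Induction of metronidazole resistance: bacterial suspensions inoculated onto brucella blood agar (5% sheep blood, hemin, vitamin K1) containing metronidazole at increasing concentrations, grown anaerobically at 37°C. Colonies growing at the highest concentration were retested for MIC by CLSI agar dilution on the same agar. Duplicate experiments.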

Prevotella bivia [17] = test: Antimicrobial activity against Prevotella bivia LBN 371 deficient in nimI gene assessed as inhibition of growth after three consecutive subcultures on compound free medium by agar dilution method; how it was run: as §4
Prevotella buccae = test: Antimicrobial activity against Prevotella buccae LBN 465 deficient in nimI gene assessed as inhibition of growth at 48 hrs by agar dilution method; settings: Segatella buccae, LBN 465, 48 h; how it was run: as §5
Prevotella nanceiensis [18] = test: Antimicrobial activity against Prevotella nanceiensis LBN 410 deficient in nimI gene assessed as inhibition of growth after several passages on plates containing increasing concentration of compound by agar dilution method; settings: Hoylesella nanceiensis; how it was run: as §6
Prevotella nanceiensis [19] = test: Antimicrobial activity against slow growing colonies of Prevotella nanceiensis LBN 410 deficient in nim gene assessed as inhibition of growth at 48 hrs by agar dilution method; settings: Hoylesella nanceiensis, LBN 410, 48 h; how it was run: as §1
Prevotella baroniae [20] = test: Antimicrobial activity against Prevotella baroniae DSM 16972T expressing nimI gene assessed as inhibition of growth after several passages on plates containing increasing concentrations of compound by agar dilution method; settings: Segatella baroniae; how it was run: as §6
Prevotella baroniae [21] = test: Antimicrobial activity against Prevotella baroniae LBN 432 expressing nimI gene assessed as inhibition of growth after three consecutive subcultures on compound free medium by agar dilution method; settings: Segatella baroniae
How it was run: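 Stability of induced resistance: metronidazole-selected isolates were subcultured three consecutive times on drug-free brucella blood agar (5% sheep blood, hemin, vitamin K1) under anaerobic conditions, then MIC was redetermined by CLSI agar dilution. Resistance was called stable if the MIC held within ±1 dilution. Duplicate experiments.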

Prevotella bivia [22] = test: Antimicrobial activity against slow growing colonies of Prevotella bivia LBN 464 deficient in nim gene assessed as inhibition of growth at 48 hrs by agar dilution method; settings: LBN 464, 48 h; how it was run: as §1
Prevotella bivia [23] = test: Antimicrobial activity against slow growing colonies of Prevotella bivia LBN 361 deficient in nim gene assessed as inhibition of growth at 48 hrs by agar dilution method; settings: LBN 361, 48 h; how it was run: as §1
Prevotella bivia [24] = test: Antimicrobial activity against Prevotella bivia LBP 4 deficient in nim gene assessed as inhibition of growth at 48 hrs by agar dilution method; settings: LBP 4, 48 h; how it was run: as §2

SMILES: Cc1ncc([N+](=O)[O-])n1CCO [METRONIDAZOLE]
- MIC (Prevotella bivia [1]): 32 µg/mL (≈ 187 µM)
- MIC (Prevotella bivia [2]): 8 µg/mL (≈ 46.7 µM)
- MIC (Prevotella bivia [3]): 2 µg/mL (≈ 11.7 µM)
- MIC (Prevotella bivia [4]): 32 µg/mL (≈ 187 µM)
- MIC (Prevotella bivia [5]): 2 µg/mL (≈ 11.7 µM)
- MIC (Prevotella bivia [6]): 16 µg/mL (≈ 93.5 µM)
- MIC (Prevotella bivia [7]): 8 µg/mL (≈ 46.7 µM)
- MIC (Prevotella bivia [8]): 8 µg/mL (≈ 46.7 µM)
- MIC (Prevotella bivia [9]): 16 µg/mL (≈ 93.5 µM)
- MIC (Prevotella bivia [10]): 2 µg/mL (≈ 11.7 µM)
- MIC (Prevotella bivia [11]): 2 µg/mL (≈ 11.7 µM)
- MIC (Bacteroides fragilis): 128 µg/mL (≈ 748 µM)
- MIC (Prevotella bivia [12]): 2 µg/mL (≈ 11.7 µM)
- MIC (Prevotella bivia [13]): 1 µg/mL (≈ 5.84 µM)
- MIC (Prevotella baroniae [14]): 2 µg/mL (≈ 11.7 µM)
- MIC (Prevotella bivia [15]): 4 µg/mL (≈ 23.4 µM)
- MIC (Prevotella baroniae [16]): 256 µg/mL (≈ 1500 µM)
- MIC (Prevotella bivia [17]): > 256 µg/mL
- MIC (Prevotella buccae): 0.5 µg/mL (≈ 2.92 µM)
- MIC (Prevotella nanceiensis [18]): 256 µg/mL (≈ 1500 µM)
- MIC (Prevotella nanceiensis [19]): 32 µg/mL (≈ 187 µM)
- MIC (Prevotella baroniae [20]): 16 µg/mL (≈ 93.5 µM)
- MIC (Prevotella baroniae [21]): 64 µg/mL (≈ 374 µM)
- MIC (Prevotella bivia [22]): 16 µg/mL (≈ 93.5 µM)
- MIC (Prevotella bivia [23]): 32 µg/mL (≈ 187 µM)
- MIC (Prevotella bivia [24]): 2 µg/mL (≈ 11.7 µM)
